From ChEMBL document CHEMBL3580660, “Synthesis and Biological Evaluation of Novel Olean-28,13β-lactams as Potential Antiprostate Cancer Agents” (J Med Chem, 2015)

Experiment: Stability in rat plasma assessed as compound remaining after 1 hr by LC-MS/MS analysis
Type: ADME, cell-free
Conditions: read-out: Stability
Method in brief: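 Compound at 50 ng/mL incubated in pooled heparinized rat plasma, 37 °C, 60 min. Proteins precipitated with 5 volumes cold acetonitrile containing internal standard; remaining compound measured by LC−MS/MS and expressed as percent remaining; mean ± SD.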

SMILES: CC1(C)CC[C@]23CC[C@@]4(C)[C@]5(C)CC[C@H]6C(C)(C)C(=O)C(C#N)=C[C@]6(C)C5=CC(=O)[C@@]4([C@@H]2C1)N(C1CCCCC1)C3=O
- remaining at 1 h: 46%
